The values that follow come from article PMC5503752 (Biophysical chemistry, 2017).

Like-named read-outs stand apart in the source and are kept apart here.

For test [1], the system named is rat NaV1.2 IQ motif (residues 1901-1927) in YFP-CFP biosensor. As to the kind of experiment: CaM titrations of NaV1.2IQ YFP-CFP FRET biosensor. The format is binding. The settings on record: for Kd: read-out: Kd, apo CaM, apo (no CaCl2), pH 7.4, 22 °C, calculated from average ΔG. The method in brief: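 Rat NaV1.2 residues 1901–1927 inserted between YFP and CFP, expressed in BL21(DE3) (IPTG, 40 h, 18 °C), used as clarified lysate. Biosensor at 0.5 nM (apo) to 5 nM (Ca2+). Titrant: paramecium-sequence CaM or its domains.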

For test [2], the system named is NaV1.2IQ biosensor. Type of test: binding, rat. The settings on record: for fractional decrease/change in YFP intensity of biosensor, apo: [CaM]:[biosensor] = 10^3:1, biosensor 4 nM, excitation 430 nm, YFP 525 nm. An outline of the steps: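 Steady-state emission spectra were recorded with 430 nm excitation, showing CFP at 475 nm and YFP at 525 nm. Samples were biosensor alone or with >10^3-fold excess apo or Ca2+-saturated CaM, CaMN or CaMC, in titration buffer at pH 7.4 and 22 °C. Spectra were buffer-subtracted, dilution-corrected and normalized to free-biosensor intensity at 525 nm. Fractional YFP decrease was taken at λmax.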

Test [3] relates to IQ motifs of NaV1.2, 1.5, and 1.6. Conditions: cited from earlier work.
Test [4] relates to sites III and IV of CaM bound to the NaV1.2 IQ motif. Nature of the test: Simulation of calcium binding to CaM bound to the NaV1.2 IQ motif. An outline of the steps: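 Calcium binding to sites III and IV of IQ-bound CaM was simulated by thermodynamic linkage. Inputs were earlier-measured calcium-binding energies of CaM alone (ΔG1 −7.76, ΔG2 −15.92 kcal/mol) and the apo-versus-Ca2+ difference in IQ binding. The simulation used a total free energy of −13.99 kcal/mol and the same cooperativity as free CaM.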

Test [5] has as its system NaV1.2 IQ motif. Details: species or system rat. Conditions: free [CaM] 50–100 nM (estimated). An outline of the steps:
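Single-site fractional saturation isotherms of the IQ motif by apo or calcium-saturated CaM were simulated from the single-site binding equation. Input was the free energies measured by biosensor titration.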

Test [6] concerns rat Nav1.2IQp. The settings on record: thermodynamic linkage analysis; cited from earlier work.
Test [7] deals with ryanodine receptor RyR1. Conditions: cited from earlier work.
Test [8] concerns CaV1.2 IQ motif. The settings on record: cited from earlier work.
Test [9] has as its system CaM. The settings on record: absence of IQ motif; same conditions as this study; cited from earlier work.
Test [10] has as its system CaM bound to NaV1.2 IQ motif. The settings on record: cited from earlier work.
The test system of test [11] is NaV1.5 DIII-DIV linker. Conditions: cited from earlier work.

Take N-domain of CaM [CaMN]: the “binding to NaV1.2IQ biosensor, in words” value in test [1] (CaMN, apo and 1 mM calcium) is reported as “negligible binding”. Besides, the “deflection in fluorescence intensity relative to that seen at 50 nM CaMC” value in [2] (50 pM CaMN (so in the source) vs 50 nM CaMC) is reported as “less than 1%”. Moreover, in [2], the “fractional decrease/change in YFP intensity of biosensor, apo” value is given as ~ 1%. Moreover, the “binding of CaMN to NaV IQ motifs” value in test [3] (NaV1.2, 1.5 and 1.6 IQ motifs) was “undetectable or very weak binding”.
Take Calmodulin [CaM]: in test [1] ((Ca^2+)4-CaM vs apo CaM), the “ratio of Kd, (Ca^2+)4-CaM over apo CaM (higher, weaker)” value is ~ 30 fold. The equilibrium dissociation constant (Kd) (as a rule, the free concentration of one partner at which half of the binding sites on the other are occupied at equilibrium, for simple one-to-one binding) in [1] was 3.2 nM. In test [2], the “fractional decrease/change in YFP intensity of biosensor, apo” value is 36%. The “predicted occupancy of IQ motif by (Ca^2+)4-CaM at high calcium” value in test [4] (10 03BCM free calcium) is recorded as ~ 68%. In addition, the “predicted occupancy of NaV1.2 IQ motif, (Ca^2+)4-CaM” value in test [5] is on record as 37–54%. Also, the “predicted occupancy of NaV1.2 IQ motif, apo CaM” value in [5] is listed as 94–97%. Further, in test [6], the “relative affinity of apo vs calcium-saturated CaM for rat Nav1.2IQp” value is recorded as “binds more favorably than calcium-saturated CaM”. The “affinity for apo CaM relative to (Ca^2+)4-CaM, NaV IQ motifs” value in test [3] is “higher affinity for apo CaM than (Ca^2+)4-CaM”. The “effect on RyR1” value was “activated” in test [7] (listed as apo CaM) and “inhibited” in test [7] (listed as calcium-saturated CaM). For the same compound, in [8], the “affinity of (Ca^2+)4-CaM relative to apo CaM for CaV1.2 IQ motif” value is reported as “higher affinity for (Ca^2+)4-CaM than apo CaM”.
On to `[Ca+2]` [calcium], for which, in [4] (simulation for illustration, same cooperativity as CaM alone), the “total free energy of calcium binding to sites III and IV of CaM bound to NaV1.2 IQ motif” value was -13.99 kcal/mol. In test [9], the “ΔG1 (printed AG1) of calcium binding to CaM alone” value was -7.76 kcal/mol and the “ΔG2 of calcium binding to CaM alone” value was -15.92 kcal/mol. In addition, the “calcium equivalents (ions per CaM) required for saturation” value in test [10] (CaM bound to NaV1.2 IQ motif, NMR titration) is on record as 4. In addition, the “calcium-binding affinity of sites III and IV (CaMC) in CaM-IQp complex” value in [10] is listed as “diminished”.
On to C-domain of CaM [CaMC], for which the equilibrium dissociation constant (Kd) in test [1] was 11.6 nM. For the same compound, the “calcium-saturated CaMC bound to NaV1.2-IQ” value in test [4] (neuronal intracellular Ca^2+ range centered on 10 03BCM, simulation, Fig. 7B) is on record as 50–75%. Also, the “affinity of CaMC for NaV1.5 DIII-DIV linker” value in [11] was “micromolar affinity”.
